# This excerpt belongs to a sample that is enriched for hits.
# HCT116 bCat-KO – beta-catenin-lacking colon tumor cell growth suppression. AID 818. HCT116 beta-catenin knockout viability, CellTiter-Glo, 60 h; active compounds read low. 1.5% of 140,000 active. viability, % at 10 µM;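 active = viability at or under a set limit, the compound median less 4 SD, cut at about 6% in these data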
# Fibroblast inh – blocks proliferation of human lung fibroblasts | LL 47 human lung fibroblast viability, ATP luminescence; active compounds read low | viability, % at 10 µM | 1.1% of 85,000 active | AID 719;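 active = viability at or below 50% in the single dose screen; inactive = viability above 50%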;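 also: compound exposure lasted 72 h before the ATP readout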
#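 test system = LL 47 human lung fibroblasts | amount = 1,150 fibroblasts seeded per well | medium = 15% FBS in IMEM | times = overnight cell rest, 72 h compound treatment at 37 °C | measured by = CellTiter-Glo luminescence measuring cellular ATP | read-out = viability percentage against median untreated-cell control | benchmarks = cell-only wells, no compound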
# H69AR growth 86K – growth inhibitors of human H69AR lung tumor cells; AID 598; H69AR lung tumor viability, ATP luminescence, 72 h; active compounds read low; 6% of 85,000 active; viability, % at 10 µM;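 active = viability at or below 40%; inactive = viability above 40%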;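 also: multidrug resistant small cell line overexpressing MRP-1 efflux transporter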
# HCT116 PTEN-null – suppresses growth of cells with PTEN deletion; HCT116 PTEN-null viability, CellTiter-Glo, 60 h; active compounds read low; viability, % at 10 µM; 1.2% of 140,000 active; AID 827;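 active = viability at or below a set limit, 4 SD under the median of all tested compounds, cut at about 3.7% in these data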;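 also: PTEN knockout HCT116 line with beta catenin targeted HCT116 as companion control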
# HUVEC prolif 384 – human endothelial cell proliferation inhibition; viability, % at 10 µM (by protocol); HUVEC proliferation, CellTiter-Glo luminescence, 72 h; active compounds read low; 1.1% of 86,000 active;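 active = viability at or below 30%; inactive = viability above 30%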
# Numbers stand for hits; n = inactive; x = not tested or not shown.
SMILES,HCT116 bCat-KO,Fibroblast inh,H69AR growth 86K,HCT116 PTEN-null,HUVEC prolif 384
CCn1ncc(C2=NOC(C(=O)Nc3cc(OC)c(Cl)cc3OC)C2)c1C (stereo unspecified),n,n,39,n,n
CCOC(=O)NC1(NCc2ccccc2)Oc2ccccc2O1,n,n,19,n,n
COc1ccccc1S(=O)(=O)Cc1ccc(C(=O)N2CCN(c3ccccc3)CC2)o1,n,n,n,n,n
COc1ccc(C(CC(=O)c2ccc(C)cc2)C(C#N)C#N)cc1OC (stereo unspecified),n,x,x,n,x
Cc1ccc(Cl)cc1N1CCN(CC(=O)Nc2ccc(CN3CCCCC3)cc2)CC1,n,27.5,2.9,n,8.2
CC1CN(C(=O)/C(C#N)=C2\N=C(NC(=O)c3ccccc3Cl)c3ccccc32)CC(C)O1 (stereo unspecified),n,x,x,n,x
CC(NC(=O)c1cc(-c2ccc3c(c2)OCO3)nc2ccccc12)C(C)(C)C (stereo unspecified),n,n,16,n,n
Cc1cc(Nc2ccccc2)nc(-c2ccccc2O)n1,n,x,x,n,x
CCOC(=O)/C(=N/Nc1ccccc1)c1csc(Nc2ccccc2)n1,n,n,11,n,n
CCOC(=O)C1CCCN(C(=O)c2sc3nc(-c4ccc(F)cc4)cn3c2C)C1 (stereo unspecified),n,n,n,n,n
CCOC(=O)c1c(CNCCN(CC)CC)n(C)c2cc(Br)c(OC)cc12,n,n,33.5,n,n
CC1CCN(CC(=O)N2CCCc3c2c(=O)oc2ccc(OCc4ccccc4)cc32)CC1,n,n,33,n,n
CCc1nc2ccc(C)cc2c(C(=O)NC2CCCCC2C)c1C (stereo unspecified),n,x,x,n,x
Fc1cccc(Cl)c1CSc1nnnn1-c1ccc2c(c1)OCO2,n,n,15,n,n
Cc1ccc(C(=O)n2nnc3ccccc32)cc1,x,n,n,x,n
Cc1ccc(-c2nc3ccccc3s2)cc1NC(=S)NC(=O)/C=C/c1ccco1,n,x,x,n,x
O=C(/C=C/Sc1ccccc1)c1ccc(Cl)cc1,n,32.8,1.6,n,n
Cc1cccc(-n2ncc3c(NCc4ccccc4)ncnc32)c1,n,n,25,n,n
Cc1cc2c(N=NC(=O)CCc3ccccc3)c(O)[nH]c2cc1Br,n,x,x,n,x
CN(CC(O)COc1c(F)cc(Br)cc1F)C1CCCCC1 (stereo unspecified),n,x,x,n,x
CCCC1=Nc2cc(C(=O)NCCCOC(C)C)ccc2Sc2ccccc21,n,n,16,n,n
O=C(CSc1nnc(Nc2ccccc2F)s1)Nc1cccc(S(=O)(=O)N2CCCCC2)c1,n,x,x,n,x
N#Cc1cc(Br)ccc1N=C1CCCN1c1ccccc1,n,x,x,n,x
O=C(c1ccco1)N1CCN(C(=O)c2cc(-c3ccccn3)nc3ccc(Cl)cc23)CC1,n,n,38,n,n
COc1ccc(-n2c(SCc3nnc(-c4ccccc4)o3)nnc2-c2ccccc2)cc1,n,n,n,n,n
SMILES,HCT116 bCat-KO,Fibroblast inh,H69AR growth 86K,HCT116 PTEN-null,HUVEC prolif 384
O=Cc1ccccc1Oc1ccccc1,n,x,x,n,x
COc1ccc(NC(=S)NN(C)C(=S)Nc2ccc(OC)cc2)cc1,n,x,x,n,x
Nc1ccc2c(c1)C(=O)C(=O)c1ccccc1-2,1.0,2.1,0.2,1.1,3.1
CSc1ccc(C2C(C#N)=C(N)Oc3c2ccc(=O)c2c(C)oc(C)c32)cc1 (stereo unspecified),n,n,10,n,n
Cc1ccc(-n2nnnc2SCC(=O)Nc2sccc2C#N)cc1,n,x,x,n,x
CCOc1ccc2nc(N3CCC(C(=O)N4CCN(c5ncccn5)CC4)CC3)sc2c1,x,n,38,x,n
O=C(N/N=C/c1cccc(C(F)(F)F)c1)C1CCN(c2ncc(C(F)(F)F)cc2Cl)CC1,4.0,x,x,2.1,x
N=c1n(CC(=O)c2ccc([N+](=O)[O-])cc2)c2ccccc2n1Cc1ccccc1,1.7,x,x,1.8,x
Cc1nc(N2CCC3(CC2)OCCO3)c2nnn(Cc3ccccc3F)c2n1,n,n,35,n,n
O=C(CCc1ccccc1)NC(NC(=S)Nc1ccc(Br)cc1)C(Cl)(Cl)Cl (stereo unspecified),n,n,8.3,n,n
CC1(C)CC(=O)C2=C(C1)OC1=C(C(=O)CC(C)(C)C1)C2(C)C,n,x,x,n,x
CCn1c(NC(=O)Nc2ccccc2OC)nc2ccccc21,n,n,36,n,n
O=C(CSc1nc2ccccc2s1)N1CCCCC1,n,n,n,n,n
CC(=O)N1CC(=O)N=C1SCC(=O)Nc1nc(-c2ccccc2)c(-c2ccccc2)s1,n,x,x,n,x
Clc1ccc(C(c2nnnn2C2CCCCC2)N(Cc2cccnc2)Cc2ccco2)cc1 (stereo unspecified),n,n,36,n,n
COc1ccc(S(=O)(=O)N2c3cc(Cl)ccc3Oc3nc4ccccc4nc32)cc1,n,n,29,n,n
Cc1cc(C)c2c(N=NN3CCOCC3)[nH]nc2n1,n,x,x,n,x
O=C(O)CN(CC(=O)O)CC(=O)O,x,n,n,x,n
CC1(C)Cc2c(c(N3CCOCC3)nc3sc4c(=O)[nH]cnc4c23)CS1,n,n,n,n,n
COc1ccc2[nH]c3nc(SCc4nnc(-c5ccc(C)cc5)o4)nnc3c2c1,n,n,18,n,n
O=C1C=C(NNC(=O)c2ccccc2Br)CCC1,n,x,x,n,x
CCOc1ccccc1C(=O)N1CCN(c2cccc(Cl)c2)CC1,n,n,31,n,n
O=Cc1ccccc1OCCOc1ccccc1C=O,n,n,23,n,n
CCn1c(C)[n+](CCOCC[n+]2c(C)n(CC)c3cc(Cl)c(Cl)cc32)c2cc(Cl)c(Cl)cc21,n,x,x,n,x
CCOC(=O)/C(=N\Nc1ccc(Cl)cc1)c1csc(Nc2ccccc2)n1,n,x,x,n,x
SMILES,HCT116 bCat-KO,Fibroblast inh,H69AR growth 86K,HCT116 PTEN-null,HUVEC prolif 384
CCCSc1nc(N2CCOCC2)c2c(c1C#N)CCCC2,n,n,n,n,n
O=C(Oc1ccccc1C(=O)Nc1ccccc1)c1ccc(Br)c([N+](=O)[O-])c1,n,x,x,n,x
N#C/C(=C\c1ccc(N2CCOCC2)o1)c1ccccc1,n,x,x,n,x
Cc1ccc(Cn2nc(C)c(NC(=O)c3cc(-c4ccc5c(c4)OCO5)on3)c2C)cc1,n,n,7.4,n,n
O=C(CN(C1CC1)S(=O)(=O)c1ccc(S(=O)(=O)N2CCCCCC2)cc1)Nc1ccccc1,n,n,37,n,n
COC(=O)/C=c1/s/c(=C(\C#N)C(=O)NCc2ccco2)n(-c2ccc(C)cc2)c1=O,n,n,n,n,n
O=C1CC(Sc2nnc(-c3ccccc3)o2)C(=O)N1c1ccccc1 (stereo unspecified),n,n,1.8,n,n
Cc1sc2ncnc(Nc3ccccc3)c2c1C,n,n,n,n,n
O=C(/C=C/c1cnc2ccccc2n1)NC12CC3CC(CC(C3)C1)C2,n,x,x,n,x
CC(C)Oc1ccc(C(=O)Nc2ccc(Cl)c(S(=O)(=O)Nc3ccc(Cl)cc3)c2)cc1,3.1,x,x,3.1,x
